Species on record: Rattus norvegicus
Experiment: Displacement of [3H]flunitrazepam from GABAA receptor in rat cortical membrane assessed as [3H]flunitrazepam binding at 100 uM after 90 mins by scintillation counting
Type: cell membranes
How it was run: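 Rat frontal cortex membranes (sucrose homogenate, ultracentrifuged pellets in 50 mM Tris-HCl pH 7.4), 0.3 mg protein per tube, incubated 90 min at 4 °C with 1 nM [3H]flunitrazepam ± 100 μM test compound (final; benzyl-sugar analogues from ethanol stock). Nonspecific binding with 100 μM flumazenil. Rapid GF/B filtration, ice-cold buffer washes, scintillation counting; expressed as % specific binding; three independent experiments in triplicate.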

Compound	Activity [%]
CN1C(=O)[C@H]2C[C@@]3(CN2C(=O)c2cc(Br)ccc21)O[C@H](COCc1ccccc1)[C@@H](OCc1ccccc1)[C@@H]3OCc1ccccc1	111
O=C1Nc2ccccc2C(=O)N2C[C@]3(C[C@H]12)O[C@H](CO)[C@@H](O)[C@@H]3O	78.2
CN1C(=O)[C@H]2C[C@@]3(CN2C(=O)c2cc(Cl)ccc21)O[C@H](CO)[C@@H](O)[C@@H]3O	73.7
CN1C(=O)[C@H]2C[C@@]3(CN2C(=O)c2cc(Br)ccc21)O[C@H](CO)[C@@H](O)[C@@H]3O	84.2
CN1C(=O)[C@@H]2C[C@]3(CN2C(=O)c2ccccc21)O[C@@H](COCc1ccccc1)[C@H](OCc1ccccc1)[C@H]3OCc1ccccc1	106
CN1C(=O)[C@@H]2C[C@]3(CN2C(=O)c2cc(Br)ccc21)O[C@@H](CO)[C@H](O)[C@H]3O	82.2
CN1C(=O)[C@H]2C[C@@]3(CN2C(=O)c2cc(N)ccc21)O[C@H](CO)[C@@H](O)[C@@H]3O	70.6
O=C1Nc2ccc([N+](=O)[O-])cc2C(=O)N2C[C@]3(C[C@H]12)O[C@H](COCc1ccccc1)[C@@H](OCc1ccccc1)[C@@H]3OCc1ccccc1	101
CN1C(=O)[C@H]2C[C@@]3(CN2C(=O)c2cc(Cl)ccc21)O[C@H](COCc1ccccc1)[C@@H](OCc1ccccc1)[C@@H]3OCc1ccccc1	92.9
O=C1Nc2ccccc2C(=O)N2C[C@@]3(C[C@@H]12)O[C@@H](CO)[C@H](O)[C@H]3O	110
CN1C(=O)[C@H]2C[C@@]3(CN2C(=O)c2ccccc21)O[C@H](CO)[C@@H](O)[C@@H]3O	93
CN1C(=O)[C@H]2C[C@@]3(CN2C(=O)c2ccccc21)O[C@H](COCc1ccccc1)[C@@H](OCc1ccccc1)[C@@H]3OCc1ccccc1	96.4
CN1C(=O)[C@@H]2C[C@]3(CN2C(=O)c2cc(N)ccc21)O[C@@H](CO)[C@H](O)[C@H]3O	83.5
O=C1Nc2ccccc2C(=O)N2C[C@@]3(C[C@@H]12)O[C@@H](COCc1ccccc1)[C@H](OCc1ccccc1)[C@H]3OCc1ccccc1	96.3
Nc1ccc2c(c1)C(=O)N1C[C@@]3(C[C@H]1C(=O)N2)O[C@@H](CO)[C@H](O)[C@H]3O	73.9
Nc1ccc2c(c1)C(=O)N1C[C@]3(C[C@@H]1C(=O)N2)O[C@H](CO)[C@@H](O)[C@@H]3O	80.2
CN1C(=O)[C@@H]2C[C@]3(CN2C(=O)c2cc(Br)ccc21)O[C@@H](COCc1ccccc1)[C@H](OCc1ccccc1)[C@H]3OCc1ccccc1	93.2
CN1C(=O)[C@@H]2C[C@]3(CN2C(=O)c2cc([N+](=O)[O-])ccc21)O[C@@H](COCc1ccccc1)[C@H](OCc1ccccc1)[C@H]3OCc1ccccc1	82.8
CN1C(=O)[C@@H]2C[C@]3(CN2C(=O)c2cc(Cl)ccc21)O[C@@H](CO)[C@H](O)[C@H]3O	77
CN1C(=O)[C@@H]2CCCN2C(=O)c2cc([N+](=O)[O-])ccc21	63.4
CN1C(=O)[C@H]2CCCN2C(=O)c2cc([N+](=O)[O-])ccc21	80.2
CN1C(=O)[C@@H]2C[C@]3(CN2C(=O)c2cc(Cl)ccc21)O[C@@H](COCc1ccccc1)[C@H](OCc1ccccc1)[C@H]3OCc1ccccc1	82.3
O=C1Nc2ccccc2C(=O)N2C[C@]3(C[C@H]12)O[C@H](COCc1ccccc1)[C@@H](OCc1ccccc1)[C@@H]3OCc1ccccc1	112
O=C1Nc2ccccc2C(=O)N2CCC[C@H]12	97
CN1C(=O)[C@@H]2C[C@]3(CN2C(=O)c2ccccc21)O[C@@H](CO)[C@H](O)[C@H]3O	112
CN1C(=O)[C@H]2C[C@@]3(CN2C(=O)c2cc([N+](=O)[O-])ccc21)O[C@H](COCc1ccccc1)[C@@H](OCc1ccccc1)[C@@H]3OCc1ccccc1	74.9
O=C1Nc2ccc([N+](=O)[O-])cc2C(=O)N2C[C@@]3(C[C@@H]12)O[C@@H](COCc1ccccc1)[C@H](OCc1ccccc1)[C@H]3OCc1ccccc1	69.6
O=C1Nc2ccccc2C(=O)N2CCC[C@@H]12	95.5
